# Biological target: NS3 (Hepatitis C virus, UniProt A3EZJ3)
# Experiment: Inhibition of HCV NS3 protease
# Parameters: species or system Hepacivirus hominis
# Conditions: not given
# Outline: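 IC50 taken after a 30 min preincubation of enzyme with inhibitor. Each value is the mean of 2 independent measurements, with standard deviations within 35% of the mean.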
# NS3, sequence (A3EZJ3 whole entry): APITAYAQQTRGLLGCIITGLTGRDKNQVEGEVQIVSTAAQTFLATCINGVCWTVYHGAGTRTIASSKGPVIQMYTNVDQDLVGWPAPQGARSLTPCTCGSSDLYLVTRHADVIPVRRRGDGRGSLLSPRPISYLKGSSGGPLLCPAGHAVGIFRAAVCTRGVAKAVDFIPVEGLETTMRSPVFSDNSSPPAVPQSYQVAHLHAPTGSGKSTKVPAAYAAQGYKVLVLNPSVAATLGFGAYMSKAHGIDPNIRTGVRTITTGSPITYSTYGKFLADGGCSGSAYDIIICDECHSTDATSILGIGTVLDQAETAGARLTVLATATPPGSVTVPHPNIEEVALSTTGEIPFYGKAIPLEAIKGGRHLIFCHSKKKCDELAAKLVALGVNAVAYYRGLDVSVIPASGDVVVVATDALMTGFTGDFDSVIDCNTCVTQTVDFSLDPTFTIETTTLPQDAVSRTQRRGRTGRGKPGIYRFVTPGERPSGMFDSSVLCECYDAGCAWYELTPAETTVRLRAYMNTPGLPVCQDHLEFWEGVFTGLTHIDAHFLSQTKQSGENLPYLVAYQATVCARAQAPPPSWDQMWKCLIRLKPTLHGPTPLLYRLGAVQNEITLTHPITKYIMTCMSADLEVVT
row,Compound,IC50 [µM]
1,CC(C)C[C@H](NC(=O)C1(Cc2ccc(Cl)s2)Cc2ccccc2N1)C(=O)NC(CC(F)F)C(=O)C(=O)O (stereo partly specified),3.7
2,"CC(C)C[C@H](NC(=O)C1(C2CCCCC2)Cc2ccccc2N1)C(=O)NC(CC(F)F)C(=O)C(=O)O (single isomer, unassigned; diastereomer 1)",69
3,"CC(C)C[C@H](NC(=O)C1(CC2CCC2)Cc2ccccc2N1)C(=O)NC(CC(F)F)C(=O)C(=O)O (single isomer, unassigned; diastereomer 1)",34
4,"CC(C)C[C@H](NC(=O)C1(Cc2ccsc2C(=O)O)Cc2ccccc2N1)C(=O)NC(CC(F)F)C(=O)C(=O)O (single isomer, unassigned; diastereomer 1)",0.7
5,"CC(C)C[C@H](NC(=O)C1Cc2ccccc2N1)C(=O)NC(CC(F)F)C(=O)C(=O)O (single isomer, unassigned; diastereomer 2)",50
6,"CC(C)C[C@H](NC(=O)C1(Cc2ccsc2C(=O)O)Cc2ccccc2N1)C(=O)NC(CC(F)F)C(=O)C(=O)O (single isomer, unassigned; diastereomer 2)",27
7,"CC(C)C[C@H](NC(=O)C1Cc2ccc(OCC(=O)O)cc2N1)C(=O)NC(CC(F)F)C(=O)C(=O)O (single isomer, unassigned; diastereomer 2)",27
8,"CC(C)C[C@H](NC(=O)C1(Cc2ccsc2C(=O)O)Cc2ccccc2N1)C(=O)NC(CC(F)F)C(=O)C(=O)O (single isomer, unassigned; diastereomer 3)",38
9,"CC(C)C[C@H](NC(=O)C1(Cc2ccsc2C(=O)O)Cc2ccccc2N1)C(=O)NC(CC(F)F)C(=O)C(=O)O (single isomer, unassigned; diastereomer 4)",73
10,CC(C)C[C@H](NC(=O)C1Cc2ccc(OCC(=O)O)cc2N1)C(=O)NC(CC(F)F)C(=O)C(=O)O (stereo in doubt; 7m),10

# Biological target: NS3 (Hepatitis C virus) (UniProt A3EZJ3)
# Experiment: Inhibition of HCV NS3 protease at 100 uM
# Conditions: Hepacivirus hominis
# NS3 (Hepatitis C virus), sequence (A3EZJ3 as listed by the source): as the sequence (A3EZJ3 whole entry) above
row,Compound,inhibition [%]
1,"CC(C)C[C@H](NC(=O)C1Cc2ccccc2N1)C(=O)NC(CC(F)F)C(=O)C(=O)O (single isomer, unassigned; diastereomer 1)",< 50
2,"CC(C)C[C@H](NC(=O)C1(C2CCCCC2)Cc2ccccc2N1)C(=O)NC(CC(F)F)C(=O)C(=O)O (single isomer, unassigned; diastereomer 2)",< 50
3,"CC(C)C[C@H](NC(=O)C1(CC2CCC2)Cc2ccccc2N1)C(=O)NC(CC(F)F)C(=O)C(=O)O (single isomer, unassigned; diastereomer 2)",< 50
4,"CC(C)C[C@H](NC(=O)C1Cc2ccc(OCC(=O)O)cc2N1)C(=O)NC(CC(F)F)C(=O)C(=O)O (single isomer, unassigned; diastereomer 3)",< 50
5,"CC(C)C[C@H](NC(=O)C1Cc2ccccc2N1)C(=O)NC(CC(F)F)C(=O)C(=O)O (single isomer, unassigned; diastereomer 3)",< 50
6,"CC(C)C[C@H](NC(=O)C1Cc2ccc(OCC(=O)O)cc2N1)C(=O)NC(CC(F)F)C(=O)C(=O)O (single isomer, unassigned; diastereomer 4)",< 50

# Reference: ChEMBL document CHEMBL1149267, “The design and enzyme-bound crystal structure of indoline based peptidomimetic inhibitors of hepatitis C virus NS3 protease” (J Med Chem, 2004)
